For series [1], the system named is MRSA. The conditions noted are these: cited from earlier work.
For series [2], the system named is MRSA. The conditions noted are these: cited from earlier work. The source holds these as a separate data set.
A further series has as its system MRSA-244661. In words: MIC and MBC, broth dilution. It is filed as cell-based, Methicillin-resistant Staphylococcus aureus. The conditions noted are these: MRSA-244,661, clinical isolate. Summed up:
(§1)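 Strains were grown from LB agar colonies in LB (180 rpm, 37 °C, 12 h), then diluted 1:100 and grown 3 h to log phase. The inoculum was adjusted to 1 × 10^6 CFU/mL for 96-well broth dilution, 37 °C, 18 h. MIC was the lowest concentration without visible growth. For MBC, 100.0 µL per well was plated on MHA (37 °C, 16–20 h); MBC was the lowest concentration without colonies.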
A general note: Broth dilution looks for growth in wells or tubes with falling amounts of substance.

For the next series, the system named is MRSA-244358. The series can be described thus: MIC and MBC, broth dilution. It is filed as cell-based, Methicillin-resistant Staphylococcus aureus. The conditions noted are these: MRSA-244,358, clinical isolate. Summed up:
as §1

For the next series, the system named is MRSA-244862. The series can be described thus: MIC and MBC, broth dilution. The following applies: MRSA-244,862, clinical isolate. The format is cell-based, Methicillin-resistant Staphylococcus aureus. Summed up: as §1
For the next series, the system named is MRSA-244135. The series can be described thus: MIC and MBC, broth dilution. It is filed as cell-based, Methicillin-resistant Staphylococcus aureus. The conditions noted are these: MRSA-244,135, clinical isolate. The essentials:
as §1

The subject of another series is MRSA-244548. In words: MIC and MBC, broth dilution. The following applies: MRSA-244,548, clinical isolate. It is filed as cell-based, Methicillin-resistant Staphylococcus aureus. Summed up: as §1
The subject of another series is MRSA-244425. In words: MIC and MBC, broth dilution. It is filed as cell-based, Methicillin-resistant Staphylococcus aureus. The conditions noted are these: MRSA-244,425, clinical isolate. Summed up:
as §1

In the next series the test system is MRSA-244288. In words: MIC and MBC, broth dilution. The format is cell-based, Methicillin-resistant Staphylococcus aureus. The conditions noted are these: MRSA-244,288, clinical isolate. Summed up:
as §1

The next series relates to MRSA-244757. In words: MIC and MBC, broth dilution. It is filed as cell-based, Methicillin-resistant Staphylococcus aureus. The conditions noted are these: MRSA-244,757, clinical isolate. The essentials: as §1
The next series has as its system MRSA-244268. In words: MIC and MBC, broth dilution. The format is cell-based, Methicillin-resistant Staphylococcus aureus. The following applies: MRSA-244,268, clinical isolate. The essentials: as §1
The next series deals with MRSA-244410. In words: MIC and MBC, broth dilution. The conditions noted are these: MRSA-244,410, clinical isolate. The format is cell-based, Methicillin-resistant Staphylococcus aureus. The essentials: as §1
Another series has as its system MRSA strain (ATCC 43300). The series can be described thus: MIC and MBC, broth dilution. The format is cell-based, Methicillin-resistant Staphylococcus aureus. Summed up: as §1
For series [3], the system named is MRSA (ATCC 433000). The series can be described thus: Time-kill assay. The conditions noted are these: 24 h. The format is cell-based, Methicillin-resistant Staphylococcus aureus. The essentials: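 MRSA grown to log phase in LB (37 °C, 180 rpm) and adjusted to 1 × 10^6 CFU/mL. Incubated in 24-well plates with test compound at 0, 1/2×MIC or MIC for 24 h at 37 °C. Sampled every 2 h, with absorbance read at 570 nm.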

Series [4] has as its system MRSA (ATCC 433000). In words: SYTOX green and PI assay. The conditions noted are these: 1/2×, 2×MIC, 12 h. The format is cell-based, Methicillin-resistant Staphylococcus aureus. Summed up: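 Log-phase MRSA grown in LB at 37 °C, 180 rpm, adjusted to 1 × 10^6 CFU/mL. Exposed to test compound at 1/2×, 1× and 2×MIC for 12 h at 37 °C, then stained with SYTO 9 and PI for 30 min in the dark. Washed twice in PBS (pH 7.5, 0.1 M), then imaged by fluorescence microscopy: green marks viable cells, red marks dead cells.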

Series [5] deals with MRSA (ATCC 433000). In words: Scanning electron microscopy. The format is cell-based, Methicillin-resistant Staphylococcus aureus. The following applies: 2×MIC, 12 h. The essentials:
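Log-phase MRSA exposed to test compound at 2×MIC for 12 h at 37 °C, with untreated cells as blank control. Cells were washed three times in PBS […]. They were fixed in 2.5% glutaraldehyde plus 2% paraformaldehyde for 12 h, air-dried and imaged by scanning electron microscopy.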

The test system of another series is LO2 cells. In words: Cell viability assay using MTT. The format is cell-based. The essentials:
(§2)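 Cells were kept in RPMI 1640 with 10% FBS and 1% penicillin-streptomycin at 37 °C, 5% CO2. They were seeded at 1 × 10^5 cells/well and grown 24 h to about 80% confluence. After medium removal, test compound was added at final 0.78125–100.0 µg/mL (twofold series), with a 0.5% DMSO control. Exposure was 24 h or 48 h, then MTT for 4 h, A490. Three repeats; IC50 derived.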

The next series relates to HK-2 cells. In words: Cell viability assay using MTT. It is filed as cell-based. The essentials:
as §2

The next series has as its system HaCat cells. The series can be described thus: Cell viability assay using MTT. It is filed as cell-based. The essentials: as §2
Series [6] has as its system rabbit red blood cells (RBCs). The series can be described thus: In vitro hemolysis assay. The format is cell-based. The following applies: 1 h, rabbit erythrocytes. Summed up: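 Rabbit erythrocytes were exposed 1 h to test compound at 1/2×, 1× and 2× MIC. After centrifugation, supernatants were read spectrophotometrically at 570 nm and photographed. PBS served as negative control, and a positive control was included. n = 3.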

Series [7] has as its system MRSA. The series can be described thus: Mouse skin infection model. The format is in vivo. The conditions noted are these: day 13; 2.0 µg/mL once daily, mice. Summed up: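 SPF male and female mice (18.0–22.0 g) had dorsal fur shaved and both sides of the back scalded with a scaldometer. 20.0 µL log-phase MRSA (1.5-3 × 10^6 CFU/mL in sterile saline) went onto each wound, which was then covered with sterile gauze. Test compound or vancomycin (2.0 µg/mL, 20.0 µL) was applied topically once daily, and model mice got solvent. Wounds were photographed daily for 13 days, and H&E sections were taken on day 13 (n = 6).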

The subject of a further series is B. subtilis. The conditions noted are these: cited from earlier work.
The next series concerns S. aureus. The conditions noted are these: cited from earlier work.
Another series has as its system P. notatum. The conditions noted are these: cited from earlier work.
A further series concerns human KB carcinoma cells. The following applies: cited from earlier work.

In brackets after ≈: the same amount, converted by molar mass. Several values for one entry are separate records, joined by “and”; a condition that tells them apart may be missing. Equal entries are not always repeated. Some results are limits rather than exact numbers.

Regarding 7,8-dideoxygriseorhodin C, the “Decrease in MIC on simultaneous treatment with oxacillin” value in the series with MRSA [1] is “approximately tenfold decrease in MIC”. Further, in the series with MRSA [1] (with oxacillin), the Combination index is less than 0.5.
On to 8-Methoxygriseorhodin C, for which the “MIC against MRSA” value with MRSA [2] is 0.78 µg/mL.
What is called MIC is the smallest concentration in the dilution series that meets the test's criterion for growth inhibition. With `COC1=CC(=O)c2c(O)c3c(c(O)c2C1=O)O[C@]1(Oc2c(cc4cc(C)oc(=O)c4c2O)[C@@H](O)[C@@H]1O)[C@@H]3O` [Griseorhodin C], the MIC against MRSA-244661 was 1 µg/mL (≈ 1.9 µM); in the series on MRSA-244358, 1 µg/mL (≈ 1.9 µM); in the series with MRSA-244862 it was 1 µg/mL (≈ 1.9 µM); against MRSA-244135, 2 µg/mL (≈ 3.8 µM); with MRSA-244548, 0.5 µg/mL (≈ 0.95 µM); against MRSA-244425 it was 1 µg/mL (≈ 1.9 µM). For the same compound, the MIC was 1 µg/mL (≈ 1.9 µM) in the series with MRSA-244288; 1 µg/mL (≈ 1.9 µM) against MRSA-244757; 2 µg/mL (≈ 3.8 µM) against MRSA-244268; 1 µg/mL (≈ 1.9 µM) in the series with MRSA-244410; 1.0 µg/mL and 1 µg/mL in the series with MRSA strain (ATCC 43300) (MRSA ATCC 43,300). In addition, the “Inhibition of MRSA growth in time-kill curve” value in the series with MRSA (ATCC 433000) [3] (1/2×MIC, vs control group) was “some inhibition of MRSA growth compared to the control group”. Also, in the series with MRSA (ATCC 433000) [3] (MIC), the “Bacteriostatic activity in time-kill curve compared with vancomycin” value is “stronger bacteriostatic activity against MRSA than the clinically positive control drug, vancomycin”. The “LIVE/DEAD fluorescence (red dead, green viable cells)” value with MRSA (ATCC 433000) [4] is given as “exhibits bactericidal effects against MRSA”. In addition, the “Morphological changes of MRSA by SEM” value in the series on MRSA (ATCC 433000) [5] was “the cell walls appeared wrinkled, the surfaces showed signs of damage, and cellular integrity was compromised”. Also, the “Cell morphology under the microscope” value in the series on LO2 cells (50 ~ 100 µg/mL) was “the cell morphology remained normal and the arrangement was regular, and no fragmentation or cell death was observed”; with HK-2 cells (50 ~ 100 µg/mL), “the cell morphology remained normal and the arrangement was regular, and no fragmentation or cell death was observed”; in the series on HaCat cells (50 ~ 100 µg/mL), “the cell morphology remained normal and the arrangement was regular, and no fragmentation or cell death was observed”. Moreover, the “IC50 (cell viability)” value in the series on LO2 cells (MTT, 48 h) was determined as 156.2 µg/mL (≈ 297 µM); in the series with HK-2 cells (MTT, 48 h), 86.32 µg/mL (≈ 164 µM); with HaCat cells (MTT, 48 h), 59.27 µg/mL (≈ 113 µM). For the same compound, the Hemolysis rate in series [6] (1/2 MIC) is 0.70%; in [6] (2×MIC), 2.13%; in series [6] (MIC) it was 1.77%. Besides, the “HE staining of skin wound” value in the series with MRSA [7] is “fewer inflammatory cells, lower thickness, and better structural integrity of hair follicles and other structures compared to the Vancomycin-treated group”. The Inhibitory activity entry with B. subtilis, with S. aureus, with P. notatum and with human KB carcinoma cells was “inhibitory activity” throughout.
In the series with MRSA strain (ATCC 43300) (Staphylococcus aureus, ATCC43|ATCC43300|MRSA), `CN[C@H](CC(C)C)C(=O)N[C@H]1C(=O)N[C@@H](CC(N)=O)C(=O)N[C@H]2C(=O)N[C@H]3C(=O)N[C@H](C(=O)N[C@H](C(=O)O)c4cc(O)cc(O)c4-c4cc3ccc4O)[C@H](O)c3ccc(c(Cl)c3)Oc3cc2cc(c3O[C@@H]2O[C@H](CO)[C@@H](O)[C@H](O)[C@H]2O[C@H]2C[C@](C)(N)[C@H](O)[C@H](C)O2)Oc2ccc(cc2Cl)[C@H]1O` [vancomycin, reference compound] returned an MIC of 1 µg/mL (≈ 0.69 µM).

Values taken from PMC11618768 (Scientific Reports, 2024).
